Data from ChEMBL document CHEMBL1125498, “N-methylated analogs of Ac[Nle28,31]CCK(26-33): synthesis, activity, and receptor selectivity” (J Med Chem, 1992).
Where a SMILES comes first, the peptide text is derived from it. [ ]: non-standard residue; d: D form. sY = N[C@@H](Cc1ccc(OS(=O)(=O)O)cc1)C(=O)O; Nle = CCCC[C@H](N)C(=O)O

Columns and labels:
[1] = target: T1, Cholecystokinin receptor type A (Cavia porcellus, UniProt Q63931); test: In vitro smooth muscle contraction activity in guinea pig gall bladder cholecystokinin type A receptor; type: functional, tissue-based
T1 sequence (Q63931 whole entry): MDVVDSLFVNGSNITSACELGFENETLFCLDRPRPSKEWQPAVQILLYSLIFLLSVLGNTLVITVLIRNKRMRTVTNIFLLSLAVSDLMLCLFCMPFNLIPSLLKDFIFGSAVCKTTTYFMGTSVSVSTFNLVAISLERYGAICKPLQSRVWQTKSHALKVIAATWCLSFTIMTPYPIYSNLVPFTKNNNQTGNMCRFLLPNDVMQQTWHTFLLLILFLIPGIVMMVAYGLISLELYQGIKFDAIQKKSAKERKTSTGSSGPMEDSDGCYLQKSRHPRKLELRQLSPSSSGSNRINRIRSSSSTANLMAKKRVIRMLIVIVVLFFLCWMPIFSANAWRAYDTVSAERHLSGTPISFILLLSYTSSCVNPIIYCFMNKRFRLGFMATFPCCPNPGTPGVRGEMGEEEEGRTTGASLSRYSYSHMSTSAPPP
Outline: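 Isolated guinea pig tissue strips, equilibrated 90 min with periodic tension readjustment and bath changes. Isometric force recorded. Cumulative-free concentration-response curves from increasing peptide concentrations, strips washed three times with 5–15-min intervals between doses. Carbachol test dose (100 nM) measured before, during and after as control. EC50 from curves; points in duplicate, mean ± SEM of at least three experiments.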

[2] = target: Cholecystokinin receptor (Cavia porcellus); test: In vitro smooth muscle contraction activity in guinea pig ileum consists of two or three CCK receptor subtypes
Cavia porcellus [3] = species: Cavia porcellus; test: Relative Potency(RP %) (EC50) was calculated by using smooth muscle contraction assay in guinea pig ileum with relative to Ac[Nle28,31]CCK(26-33)(EC50); type: functional
Outline: (§1)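 Same isolated guinea pig tissue contraction set-up: 90 min equilibration, isometric force, increasing peptide concentrations with three washes at 5–15-min intervals, 100 nM carbachol control.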

Cavia porcellus [4] = species: Cavia porcellus; test: Relative Potency(RP %) (EC50) was calculated by using smooth muscle contraction assay in guinea pig stomach with relative to Ac[Nle28,31]CCK(26-33)(EC50); type: functional, Muscle tissue; outline: as §1
[5] = target: Gastrin/cholecystokinin type B receptor (Cavia porcellus); test: In vitro smooth muscle contraction activity in guinea pig stomach consisting of CCK/gastrin receptor subtype
Cavia porcellus [6] = species: Cavia porcellus; test: Relative Potency(RP %) (EC50) was calculated by using smooth muscle contraction assay in guinea pig gallbladder with relative to Ac[Nle28,31]CCK(26-33)(EC50); type: functional, Muscle tissue; outline: as §1

| Compound | EC50 [1] [nM] | EC50 [2] [nM] | EC50 [5] [nM] | Relative Potency (Cavia porcellus [3]) | Relative Potency (Cavia porcellus [4]) | Relative Potency (Cavia porcellus [6]) |
| --- | --- | --- | --- | --- | --- | --- |
| CCCC[C@H](NC(=O)[C@H](Cc1ccc(OS(=O)(=O)O)cc1)NC(=O)[C@H](CC(=O)O)NC(C)=O)C(=O)NCC(=O)N[C@@H](Cc1c[nH]c2ccccc12)C(=O)N[C@@H](CCCC)C(=O)N[C@@H](CC(=O)O)C(=O)N(C)[C@@H](Cc1ccccc1)C(N)=O | 3 | – | – | – | – | – |
| CCCC[C@H](NC(=O)[C@H](Cc1ccc(OS(=O)(=O)O)cc1)NC(=O)[C@H](CC(=O)O)NC(C)=O)C(=O)NCC(=O)N[C@@H](Cc1c[nH]c2ccccc12)C(=O)N(C)[C@@H](CCCC)C(=O)N[C@@H](CC(=O)O)C(=O)N[C@@H](Cc1ccccc1)C(N)=O | 20 | 37 | 140 | 4 | 10 | 6 |
| CCCC[C@H](NC(=O)[C@H](Cc1ccc(OS(=O)(=O)O)cc1)NC(=O)[C@H](CC(=O)O)NC(C)=O)C(=O)NCC(=O)N(C)[C@@H](Cc1c[nH]c2ccccc12)C(=O)N[C@@H](CCCC)C(=O)N[C@@H](CC(=O)O)C(=O)N[C@@H](Cc1ccccc1)C(N)=O | 53 | – | – | – | – | – |
| CCCC[C@H](NC(=O)[C@H](Cc1c[nH]c2ccccc12)NC(=O)CNC(=O)[C@H](CCCC)NC(=O)[C@H](Cc1ccc(OS(=O)(=O)O)cc1)N(C)C(=O)[C@H](CC(=O)O)NC(C)=O)C(=O)N[C@@H](CC(=O)O)C(=O)N[C@@H](Cc1ccccc1)C(N)=O | 1.4 | – | – | – | – | – |
| CCCC[C@H](NC(=O)[C@H](Cc1c[nH]c2ccccc12)NC(=O)[C@@H]1CCCN1C(=O)[C@H](CCCC)NC(=O)[C@H](Cc1ccc(OS(=O)(=O)O)cc1)NC(=O)[C@H](CC(=O)O)NC(C)=O)C(=O)N[C@@H](CC(=O)O)C(=O)N[C@@H](Cc1ccccc1)C(N)=O (Ac-D[sY][Nle]PW[Nle]DF-NH2) | 60 | 104 | 54 | 1.3 | 25 | 2 |

Continued, in another order:

| EC50 [1] [nM] | EC50 [2] [nM] | EC50 [5] [nM] | Compound | Relative Potency (Cavia porcellus [3]) | Relative Potency (Cavia porcellus [4]) | Relative Potency (Cavia porcellus [6]) |
| --- | --- | --- | --- | --- | --- | --- |
| 2 | – | – | CCCC[C@H](NC(=O)[C@H](Cc1ccc(OS(=O)(=O)O)cc1)NC(=O)[C@H](CC(=O)O)NC(C)=O)C(=O)NCC(=O)N[C@@H](Cc1c[nH]c2ccccc12)C(=O)N[C@@H](CCCC)C(=O)N(C)[C@@H](CC(=O)O)C(=O)N[C@@H](Cc1ccccc1)C(N)=O | – | – | – |
| 0.1 | – | – | CCCC[C@H](NC(=O)[C@H](Cc1c[nH]c2ccccc12)NC(=O)CN(C)C(=O)[C@H](CCCC)NC(=O)[C@H](Cc1ccc(OS(=O)(=O)O)cc1)NC(=O)[C@H](CC(=O)O)NC(C)=O)C(=O)N[C@@H](CC(=O)O)C(=O)N[C@@H](Cc1ccccc1)C(N)=O | – | – | – |
| 1.2 | – | – | CCCC[C@H](NC(=O)[C@H](Cc1ccc(OS(=O)(=O)O)cc1)NC(=O)[C@H](CC(=O)O)NC(C)=O)C(=O)NCC(=O)N[C@@H](Cc1c[nH]c2ccccc12)C(=O)N[C@@H](CCCC)C(=O)N[C@@H](CC(=O)O)C(=O)N[C@@H](Cc1ccccc1)C(N)=O | – | – | – |
